Measured values from ChEMBL document CHEMBL1152975, “Design and synthesis of orally bioavailable serum and glucocorticoid-regulated kinase 1 (SGK1) inhibitors” (Bioorg Med Chem Lett, 2009).

Experiments:
[1] = biological target: T1, Serine/threonine-protein kinase Sgk1 (Homo sapiens, UniProt O00141); assay: Inhibition of SGK1-mediated epithelial sodium channel activity in human M-1 cells assessed as short circuit current by whole cell electrophysiological transepithelial experiment; type: cell-based
T1 sequence (O00141 whole entry): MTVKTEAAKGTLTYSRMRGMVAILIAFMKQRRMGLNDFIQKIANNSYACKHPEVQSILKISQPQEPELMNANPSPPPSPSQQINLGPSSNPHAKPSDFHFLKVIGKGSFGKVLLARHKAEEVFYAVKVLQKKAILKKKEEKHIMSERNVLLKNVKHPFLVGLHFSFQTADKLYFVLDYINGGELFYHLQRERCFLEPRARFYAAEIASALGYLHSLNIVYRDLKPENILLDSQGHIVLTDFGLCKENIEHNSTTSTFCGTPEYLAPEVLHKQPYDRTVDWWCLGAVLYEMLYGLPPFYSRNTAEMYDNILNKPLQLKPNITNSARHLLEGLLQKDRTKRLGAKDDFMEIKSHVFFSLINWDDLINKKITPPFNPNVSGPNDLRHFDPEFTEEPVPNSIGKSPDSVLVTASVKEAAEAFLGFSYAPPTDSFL

[2] = Plasma clearance in rat by discrete study; type: ADME, organism-based
How it was run: (§1)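 Each compound was dosed on its own (discrete study) to rats, iv and orally. Clearance, Vdss and terminal half-life come from the iv arm; oral AUC0–t and dose-normalized AUC0–t come from the oral arm.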

[3] = Volume of distribution at steady state in rat by discrete study; type: ADME, organism-based; details: in vivo, read-out: Vdss; how it was run: as §1
[4] = Terminal half life in iv dosed rat by discrete study; type: ADME, organism-based; details: in vivo, read-out: beta t1/2; how it was run: as §1
[5] = AUC (0 to t) in po dosed rat by discrete study; type: ADME, organism-based; details: plasma; how it was run: as §1
Rattus norvegicus [6] = assay: Dose normalized AUC (0 to t) in po dosed rat by discrete study; type: ADME, organism-based; details: in vivo; how it was run: as §1
[7] = Plasma clearance in rat by cassette dosing; type: ADME, organism-based
How it was run: (§2)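 Rats were given a cassette of four compounds as one mixture, dosed iv and orally. Clearance, Vdss and terminal half-life come from the iv arm; oral AUC0–t and dose-normalized AUC0–t come from the oral arm.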

[8] = Volume of distribution at steady state in rat by cassette dosing; type: ADME, organism-based; details: in vivo, read-out: Vdss; how it was run: as §2
[9] = Terminal half life in iv dosed rat by cassette dosing; type: ADME, organism-based; details: in vivo, read-out: beta t1/2; how it was run: as §2
[10] = AUC (0 to t) in po dosed rat by cassette dosing; type: ADME, organism-based; details: plasma; how it was run: as §2
Rattus norvegicus [11] = assay: Dose normalized AUC (0 to t) in po dosed rat by cassette dosing; type: ADME, organism-based; details: in vivo; how it was run: as §2
[12] = biological target: T1, Serine/threonine-protein kinase Sgk1; assay: Inhibition of SGK1 by fluorescence polarization assay
[13] = Dissociation constant, pKa of the compound; type: physicochemical

Row | IC50 [1] | clearance [7] | Vd [8] | half-life [9] | AUC(0-t) [10] | AUC (Rattus norvegicus [11]) | IC50 [12] | SMILES | also measured
1 | 880 nM |  |  |  |  |  |  | O=C(O)Cc1ccc(-c2c[nH]c3ncc(-c4ccc5ccccc5c4)cc23)cc1 | clearance [2]: 21.3 mL/min/kg; Vd [3]: 1.3 L/kg; half-life [4]: 4.22 h; AUC(0-t) [5]: 467 ng·h/mL; AUC (Rattus norvegicus [6]): 225 ng·h/mL/mg/kg
2 |  | 25.7 mL/min/kg | 0.77 L/kg | 1.58 h | 313 ng·h/mL | 134 ng·h/mL/mg/kg |  | O=C(O)c1ccc(-c2c[nH]c3ncc(-c4ccccc4)cc23)cc1C1CCCC1 [GSK-650394] | 
3 | 2000 nM | 6.56 mL/min/kg | 2.5 L/kg | 8.13 h | 1910 ng·h/mL | 905 ng·h/mL/mg/kg | 40 nM | CC(C)(C(=O)O)c1ccc(-c2c[nH]c3ncc(-c4cccc(C#N)c4)cc23)cc1 | 
4 | 1460 nM |  |  |  |  |  | 50 nM | CC(C)(C(=O)O)c1ccc(-c2c[nH]c3ncc(-c4ccccc4)cc23)cc1 | 
5 | 870 nM | 4.32 mL/min/kg | 0.67 L/kg | 4.4 h | 4170 ng·h/mL | 2100 ng·h/mL/mg/kg | 63 nM | CC(C)(C(=O)O)c1ccc(-c2c[nH]c3ncc(-c4ccc5ccccc5c4)cc23)cc1 | 
6 | 580 nM | 21.9 mL/min/kg | 0.62 L/kg | 1.17 h | 373 ng·h/mL | 176 ng·h/mL/mg/kg | 5 nM | CC(C)Cc1cc(-c2c[nH]c3ncc(-c4ccccc4)cc23)ccc1C(=O)O | 
7 |  |  |  |  |  |  | 400 nM | NCc1ccc(-c2c[nH]c3ncc(-c4ccccc4)cc23)cc1 | 
8 |  |  |  |  |  |  | 3160 nM | COC(=O)c1ccc(-c2c[nH]c3ncc(-c4ccccc4)cc23)cc1 | 
9 |  |  |  |  |  |  | 125 nM | CC(C(=O)O)c1ccc(-c2c[nH]c3ncc(-c4ccc5ccccc5c4)cc23)cc1 (centres undefined) | 
10 |  |  |  |  |  |  | 160 nM | c1ccc(-c2cnc3[nH]cc(-c4ccc(-c5nnn[nH]5)cc4)c3c2)cc1 | pKa [13]: 4.9
11 | 1300 nM |  |  |  |  |  |  | O=C(O)c1ccc(-c2c[nH]c3ncc(-c4ccccc4)cc23)cc1 | pKa [13]: 4.2; clearance [2]: 64.4 mL/min/kg; Vd [3]: 8.8 L/kg; half-life [4]: 9.4 h; AUC(0-t) [5]: 392 ng·h/mL; AUC (Rattus norvegicus [6]): 154 ng·h/mL/mg/kg
12 |  |  |  |  |  |  | 5000 nM | CC(=O)c1ccc(-c2c[nH]c3ncc(-c4ccccc4)cc23)cc1 | 
13 | 710 nM | 9.4 mL/min/kg | 0.43 L/kg | 1.62 h | 1500 ng·h/mL | 600 ng·h/mL/mg/kg | 20 nM | CCc1cc(-c2c[nH]c3ncc(-c4ccccc4)cc23)ccc1C(=O)O | 
